According to ChEMBL document CHEMBL3124904, “Second-generation derivatives of the eukaryotic translation initiation inhibitor pateamine A targeting eIF4A as potential anticancer agents” (Bioorg Med Chem, 2014):
Blank lines part the entries; values can stand above or below the molecule they belong to. The source made the active and inactive calls. The rule behind the calls is not given here.

How the values were obtained:
Jurkat [1] = assay: Immunosuppressive activity in human Jurkat T cells assessed as inhibition of IL-2 transcription; type: functional, cell-based
[2] = Antiproliferative activity against BAEC assessed as DNA synthesis level after 24 hrs by thymidine incorporation assay; conditions: Bos taurus
Procedure, shortened: (§1)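 Cells kept at 37 °C, 5% CO2 with penicillin-streptomycin and 10% FBS. Adherent lines seeded at 2000 cells/well and left to recover overnight; Jurkat seeded at 5000 cells/well with no recovery period. Compound added in DMSO (0.1% final, vehicle-only control) at 0.001–100 nM over 10 wells. DNA synthesis read out after 24 h. Mean IC50 from at least 3 independent assays.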

[3] = Antiproliferative activity against human Jurkat T cells assessed as DNA synthesis level after 24 hrs by thymidine incorporation assay; type: functional, cell-based; procedure, shortened: as §1
HaCaT = assay: Antiproliferative activity against human HaCaT cells assessed as DNA synthesis level after 24 hrs by thymidine incorporation assay; type: functional, cell-based; procedure, shortened: as §1
RKO = assay: Antiproliferative activity against human RKO cells assessed as DNA synthesis level after 24 hrs by thymidine incorporation assay; type: functional, cell-based; procedure, shortened: as §1
HeLa [4] = assay: Antiproliferative activity against human HeLa cells assessed as DNA synthesis level after 24 hrs by thymidine incorporation assay; type: functional, cell-based; procedure, shortened: as §1
[5] = Half life in RPMI media at 10 uM by HPLC analysis; type: physicochemical
Procedure, shortened: (§2)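 Compound added from DMSO stock to pre-heated RPMI 1640 (1.8 mL) plus 0.2 mL human AB male serum or FBS, or to 2 mL RPMI alone, at final 1 or 10 μM. Samples analysed by HPLC at pH 9.5 (formic acid/ammonia in acetonitrile/water), with conversion taken from the substrate/internal standard peak ratio. Run in triplicate; half-lives ± SD.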

[6] = Half life in RPMI media at 10 uM by HPLC analysis in presence of fetal bovine serum; type: ADME; conditions: cattle; procedure, shortened: as §2
[7] = Half life in RPMI media at 10 uM by HPLC analysis in presence of human blood serum; type: ADME; procedure, shortened: as §2
[8] = Selectivity ratio of IC50 for MEF to IC50 for human Jurkat T cells; type: cell-based; conditions: mouse (MEF) and human (Jurkat T cells), read-out: Ratio IC50
[9] = Selectivity ratio of IC50 for MEF to IC50 for human SK-MEL-2 cells; type: cell-based; conditions: mouse (MEF) and human (SK-MEL-2 cells), MEF and SK-MEL-2 cells; read-out: Ratio IC50
MEF = assay: Antiproliferative activity against MEF after 72 hrs by MTT assay; type: cell-based; conditions: Mus musculus
[10] = Selectivity ratio of IC50 for MEF to IC50 for human HeLa cells; type: cell-based; conditions: mouse (MEF) and human (HeLa cells), read-out: Ratio IC50
SK-MEL-2 [11] = assay: Antiproliferative activity against human SK-MEL-2 cells after 72 hrs by MTT assay in presence of 5% FBS; type: functional, cell-based; conditions: SK-MEL-2, 72 h
Procedure, shortened: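 SK-MEL2 grown with reduced serum (5% FBS) to slow proliferation. Compounds added in DMSO (0.1% final), followed by a 72 h MTT proliferation assay.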

[12] = Dissociation constant, pKa of the compound; type: physicochemical
Oryctolagus cuniculus [13] = organism: Oryctolagus cuniculus; assay: Inhibition of cap-independent HCV-IRES-induced translation in rabbit reticulocyte lysate at 500 nM after 1.5 hrs by luciferase reporter gene assay; type: functional
Procedure, shortened: (§3)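 Capped bicistronic reporter mRNA: cap-dependent firefly luciferase first cistron, HCV IRES-driven Renilla second cistron. Transcribed in vitro with SP6 from the BamHI-linearised plasmid. 200 ng RNA translated in rabbit reticulocyte lysate with 70 mM KCl, 2 mM DTT, RNasin and compound in DMSO (5% v/v final), 30 °C for 1.5 h. Dual luciferase readout. Duplicates, 4 independent assays, mean IC50 by curve fit.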

[14] = Binding affinity to eIF4A1/2 in rabbit reticulocyte lysate assessed as inhibition of cap-dependent translation after 1.5 hrs by dual luciferase reporter gene assay; parameters: species or system Oryctolagus cuniculus; procedure, shortened: as §3
Jurkat [15] = assay: Antiproliferative activity against human Jurkat T cells up to 10^4 nM after 72 hrs by MTT assay; type: functional, cell-based
Procedure, shortened: (§4)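 HeLa and SK-MEL2 grown in DMEM, Jurkat in RPMI 1640, each with 10% FBS and penicillin-streptomycin, at 37 °C and 5% CO2. Adherent cells seeded at 2000/well and left to recover overnight; Jurkat seeded at 5000/well with no recovery. Compound added in DMSO (0.1% final), then 72 h incubation and MTT readout.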

SK-MEL-2 [16] = assay: Antiproliferative activity against human SK-MEL-2 cells after 72 hrs by MTT assay in presence of 10% FBS; type: functional, cell-based; conditions: SK-MEL-2, 72 h; procedure, shortened: as §4
HeLa [17] = assay: Antiproliferative activity against human HeLa cells after 72 hrs by MTT assay; type: functional, cell-based; procedure, shortened: as §4
SK-MEL-2 [18] = assay: Selectivity ratio of IC50 for human SK-MEL-2 cells in presence of 10% FBS to IC50 for human SK-MEL-2 cells in presence of 5% FBS; type: functional
SK-MEL-2 [19] = assay: Antiproliferative activity against human SK-MEL-2 cells up to 10^4 nM after 72 hrs by MTT assay in presence of 10% FBS; type: functional, cell-based; procedure, shortened: as §4
HeLa [20] = assay: Antiproliferative activity against human HeLa cells up to 500 nM after 72 hrs by MTT assay; type: functional, cell-based; procedure, shortened: as §4
Oryctolagus cuniculus [21] = organism: Oryctolagus cuniculus; assay: Binding affinity to eIF4A1/2 in rabbit reticulocyte lysate assessed as inhibition of cap-dependent translation up to 500 nM after 1.5 hrs by dual luciferase reporter gene assay; procedure, shortened: as §3
[22] = Antiproliferative activity against human Jurkat T cells after 72 hrs by MTT assay; type: functional, cell-based; procedure, shortened: as §4
SK-MEL-2 [23] = assay: Selectivity ratio of IC50 for human SK-MEL-2 cells in presence of 5% FBS to IC50 for human SK-MEL-2 cells in presence of 10% FBS; type: functional

Compound: CC(/C=C/C(C)=C/[C@@H]1Cc2nc(cs2)[C@@H](C)C[C@@H](NC(=O)c2ccccc2)CC(=O)O[C@@H](C)C/C(C)=C/C=C\C(=O)O1)=C\CN(C)C
IC50 (Jurkat [1]): 0.015 µM | IC50 [2]: 0.0128 µM | IC50 [3]: 0.0116 µM | IC50 (HaCaT): 0.0034 µM | IC50 (RKO): 0.0042 µM | IC50 (HeLa [4]): 0.0161 µM

Compound: COCCC/C=C/C(C)=C/[C@@H]1Cc2nc(cs2)[C@@H](C)C[C@@H](NC(=O)OC(C)(C)C)CC(=O)O[C@@H](C)C/C(C)=C/C=C\C(=O)O1
IC50 (Jurkat [1]): > 1 µM

Compound: CC(/C=C/C(C)=C/[C@@H]1Cc2nc(cs2)CCCCC(=O)O[C@@H](C)C/C(C)=C/C=C\C(=O)O1)=C\CN1CCOCC1
t1/2 [5]: 0.89 h | t1/2 [6]: 9.23 h | t1/2 [7]: 17.8 h | selectivity ratio [8]: 5 | selectivity ratio [9]: 5 | IC50 (MEF): > 2 µM | selectivity ratio [10]: 5 | IC50 (SK-MEL-2 [11]): 0.157 µM | pKa [12]: 8.36 | inhibition (Oryctolagus cuniculus [13]): inactive | IC50 [14]: 0.0722 µM | Activity (Jurkat [15]): inactive | IC50 (SK-MEL-2 [16]): 0.32 µM | IC50 (HeLa [17]): 0.43 µM | Ratio IC50 (SK-MEL-2 [18]): 2

Compound: CC(/C=C/CCCO)=C\[C@@H]1Cc2nc(cs2)CCCCC(=O)O[C@@H](C)C/C(C)=C/C#CC(=O)O1
inhibition (Oryctolagus cuniculus [13]): inactive | Activity (Jurkat [15]): inactive | Activity (SK-MEL-2 [19]): inactive | Activity (HeLa [20]): inactive

Compound: CC(/C=C/CCCO)=C\[C@@H]1Cc2nc(cs2)CCCCC(=O)O[C@@H](C)C/C(C)=C/C=C\C(=O)O1
inhibition (Oryctolagus cuniculus [13]): inactive | inhibition (Oryctolagus cuniculus [21]): inactive | IC50 [22]: > 5 µM | IC50 (SK-MEL-2 [16]): > 5 µM | Activity (HeLa [20]): inactive

Compound: COC/C=C/C=C/C(C)=C/[C@@H]1Cc2nc(cs2)CCCCC(=O)O[C@@H](C)C/C(C)=C/C=C\C(=O)O1
inhibition (Oryctolagus cuniculus [13]): inactive | inhibition (Oryctolagus cuniculus [21]): inactive | Activity (Jurkat [15]): inactive | IC50 (SK-MEL-2 [16]): > 5 µM | Activity (HeLa [20]): inactive

Compound: COC/C=C/C=C/C(C)=C/[C@@H]1Cc2nc(cs2)CCCCC(=O)O[C@@H](C)C/C(C)=C/C#CC(=O)O1
inhibition (Oryctolagus cuniculus [13]): inactive | Activity (Jurkat [15]): inactive | Activity (SK-MEL-2 [19]): inactive | Activity (HeLa [20]): inactive

Compound: CC(/C=C/C(C)=C/[C@@H]1Cc2nc(cs2)CCCCC(=O)O[C@@H](C)C/C(C)=C/C#CC(=O)O1)=C\CN(C)C
inhibition (Oryctolagus cuniculus [13]): inactive | inhibition (Oryctolagus cuniculus [21]): inactive | Activity (Jurkat [15]): inactive | Activity (SK-MEL-2 [19]): inactive | Activity (HeLa [20]): inactive

Compound: CC(/C=C/C(C)=C/[C@@H]1Cc2nc(cs2)CCCCC(=O)O[C@@H](C)C/C(C)=C/C#CC(=O)O1)=C\CN1CCOCC1
inhibition (Oryctolagus cuniculus [13]): inactive | Activity (Jurkat [15]): inactive | IC50 (SK-MEL-2 [16]): > 5 µM | Activity (HeLa [20]): inactive

Compound: CC(/C=C/C(C)=C/[C@@H]1Cc2nc(cs2)[C@@H](C)C[C@@H](NC(=O)C(F)(F)F)CC(=O)O[C@@H](C)C/C(C)=C/C=C\C(=O)O1)=C\CN(C)C
IC50 (Jurkat [1]): 0.3 µM | IC50 (HaCaT): > 0.1 µM | IC50 (RKO): > 0.1 µM | IC50 (HeLa [4]): > 0.1 µM

Compound: C/C(Br)=C\[C@@H]1Cc2nc(cs2)CCCCC(=O)O[C@@H](C)C/C(C)=C/C=CC(=O)O1
Activity (Jurkat [15]): inactive | Activity (SK-MEL-2 [19]): inactive | Activity (HeLa [20]): inactive

IC50 (Jurkat [1]): 0.34 µM | IC50 (HeLa [4]): > 0.1 µM
Compound: CC(/C=C/CCCO)=C\[C@@H]1Cc2nc(cs2)[C@@H](C)C[C@@H](NC(=O)OC(C)(C)C)CC(=O)O[C@@H](C)C/C(C)=C/C#CC(=O)O1
IC50 [2]: > 0.02 µM | IC50 (HaCaT): > 0.1 µM | IC50 (RKO): > 0.1 µM

Compound: CC(/C=C/C(C)=C/[C@@H]1Cc2nc(cs2)CCCCC(=O)O[C@@H](C)C/C(C)=C/C=C\C(=O)O1)=C\CN1CCCC1
t1/2 [5]: 3.87 h | t1/2 [6]: 14.8 h | t1/2 [7]: 11.7 h | selectivity ratio [8]: 4 | selectivity ratio [9]: 4 | IC50 (MEF): > 0.1 µM | selectivity ratio [10]: 4 | IC50 (SK-MEL-2 [11]): 0.154 µM | pKa [12]: 11 | Ratio IC50 (SK-MEL-2 [23]): 6 | inhibition (Oryctolagus cuniculus [13]): inactive | IC50 [14]: 0.0548 µM | IC50 [22]: 0.025 µM | IC50 (SK-MEL-2 [16]): 0.027 µM | IC50 (HeLa [17]): 0.023 µM
